Key:
Format in all cases: functional
Cavia porcellus [1] = species: Cavia porcellus; assay: Compound was evaluated for its effect on LTD4-induced contraction of guinea pig trachea. percentage of maximal response of tissue to carbachol
Method in brief: (§1)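 Isolated guinea pig tracheal spiral strips were contracted with LTC4 or LTD4, with antagonist at 3×10^-6 M versus untreated control. Responses are expressed as percentage of the tissue's maximal response to carbachol (1 mM). Potency is given as -log of the agonist concentration (M) giving a half-maximal response. pKB = -log([B]/(dose ratio - 1)), where dose ratio = treated ED50 ÷ control ED50. Control vs treated compared by unpaired Student's t test.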

Cavia porcellus [2] = species: Cavia porcellus; assay: Compound was evaluated for its effect on LTD4-induced contraction of guinea pig trachea; method in brief: as §1
Cavia porcellus [3] = species: Cavia porcellus; assay: Compound was evaluated for its effect on LTC4-induced contraction of guinea pig trachea; method in brief: as §1
Cavia porcellus [4] = species: Cavia porcellus; assay: Compound was evaluated for its effect on LTC4-induced contraction of guinea pig trachea. percentage of maximal response of tissue to carbachol; method in brief: as §1

**Q.** Which results are given for CCCc1c(OCCCCc2nnn[nH]2)ccc(C(C)=O)c1O [TOMELUKAST]?
**A.** Max contractility (Cavia porcellus [1]): 57%; -Log ED50 (Cavia porcellus [2]): 7.49; pKB (Cavia porcellus [2]): 5.63; -Log ED50 (Cavia porcellus [3]): 7.47; pKB (Cavia porcellus [3]): 5.74; Max contractility (Cavia porcellus [4]): 73%

Reference: ChEMBL document CHEMBL1123502, “Synthesis of [[(naphthalenylmethoxy)- and [[(quinolinylmethoxy)phenyl]amino]oxoalkanoic acid esters. A novel series of leukotriene D4 antagonists and 5-lipoxygenase inhibitors” (J Med Chem, 1986)
